Reference: ChEMBL document CHEMBL3603779, “Identification and Optimization of Benzimidazole Sulfonamides as Orally Bioavailable Sphingosine 1-Phosphate Receptor 1 Antagonists with in Vivo Activity” (J Med Chem, 2015)
Converted amounts (≈) assume the structure as drawn. The source made the active and inactive calls. The calls are words filed in the database; no cut-off is given here.

How the values were obtained:
[1] = Unbound fraction in mouse plasma at 10 uM by LCMS/MS detection based equilibrium dialysis method; format: ADME, cell-free
[2] = Unbound fraction in human plasma at 10 uM by LCMS/MS detection based equilibrium dialysis method; format: ADME, cell-free
[3] = target: Cytochrome P450 2C9 (Homo sapiens, UniProt P11712); test: Inhibition of CYP2C9 in human liver microsomes incubated for 5 mins in presence of NADPH and specific substrates by LC/MS/MS method; format: ADME
[4] = Intrinsic clearance in dog hepatocytes assessed per 10^6 cells at 1 uM after 0.5 to 120 mins by LCMS/MS method; format: ADME, cell-based, Canis lupus familiaris, Hepatocyte; conditions: read-out: CLH
[5] = Oral bioavailability in Han Wistar rat at 10 mg/kg by LCMS/MS method; format: ADME, organism-based; conditions: in vivo
[6] = Unbound fraction in rat plasma at 10 uM by LCMS/MS detection based equilibrium dialysis method; format: ADME, cell-free
[7] = test system: Calu-6; test: Antitiumor activity against human Calu6 cells xenografted in NCr mouse assessed as tumor growth at 20 mg/kg, po bid dosed on day 13 to 32
[8] = target: T1, Cytochrome P450 3A5 (Homo sapiens, UniProt P20815); test: Inhibition of CYP3A5 in human liver microsomes incubated for 5 mins in presence of NADPH and specific substrates by LC/MS/MS method; format: ADME
[9] = target: T2, Cytochrome P450 1A2 (Homo sapiens, UniProt P05177); test: Inhibition of CYP1A2 in human liver microsomes incubated for 5 mins in presence of NADPH and specific substrates by LC/MS/MS method; format: ADME
T2 sequence (P05177 whole entry): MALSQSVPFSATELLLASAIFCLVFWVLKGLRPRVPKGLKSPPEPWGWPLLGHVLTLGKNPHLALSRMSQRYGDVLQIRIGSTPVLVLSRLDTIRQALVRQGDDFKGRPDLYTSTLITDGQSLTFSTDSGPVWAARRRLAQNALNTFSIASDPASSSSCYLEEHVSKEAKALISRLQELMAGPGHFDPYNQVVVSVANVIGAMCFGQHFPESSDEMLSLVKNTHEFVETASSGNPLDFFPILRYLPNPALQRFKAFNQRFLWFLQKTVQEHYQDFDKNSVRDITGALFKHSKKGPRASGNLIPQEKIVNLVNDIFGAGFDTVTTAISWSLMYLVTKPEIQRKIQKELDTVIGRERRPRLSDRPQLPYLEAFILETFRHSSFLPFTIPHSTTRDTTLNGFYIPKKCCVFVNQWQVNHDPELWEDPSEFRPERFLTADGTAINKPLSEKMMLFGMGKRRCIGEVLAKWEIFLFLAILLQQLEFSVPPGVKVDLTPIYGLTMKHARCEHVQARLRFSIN

[10] = target: T3, Nuclear receptor subfamily 1 group I member 2 (Homo sapiens, UniProt O75469); test: Activation of human PXR expressed in human HepG2 cells co-expressing CYP3A4 assessed as CYP3A4 activation at 10 uM by luciferase reporter gene assay relative to rifampicin; format: ADME, cell-based; conditions: hepg2, 10 µM
T3 sequence (O75469 whole entry): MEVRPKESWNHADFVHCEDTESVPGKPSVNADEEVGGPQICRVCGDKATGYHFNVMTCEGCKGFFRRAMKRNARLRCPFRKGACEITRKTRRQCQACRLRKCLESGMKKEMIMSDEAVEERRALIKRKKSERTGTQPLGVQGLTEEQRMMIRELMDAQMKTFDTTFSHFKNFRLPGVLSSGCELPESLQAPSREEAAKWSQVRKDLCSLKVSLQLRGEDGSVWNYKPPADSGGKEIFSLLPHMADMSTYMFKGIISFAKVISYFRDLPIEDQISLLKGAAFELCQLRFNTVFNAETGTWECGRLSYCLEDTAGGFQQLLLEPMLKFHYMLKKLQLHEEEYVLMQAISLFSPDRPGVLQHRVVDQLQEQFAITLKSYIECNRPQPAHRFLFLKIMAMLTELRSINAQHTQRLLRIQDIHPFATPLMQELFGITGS
In short: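 Single-concentration PXR reporter gene screen, compound at 10 μM; activation expressed as a percentage of the response to rifampicin, also at 10 μM.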

[11] = Intrinsic clearance in rat hepatocytes assessed per 10^6 cells at 1 uM after 0.5 to 120 mins by LCMS/MS method; format: ADME, cell-based, Hepatocyte; conditions: read-out: CLH
[12] = Unbound fraction in dog plasma at 10 uM by LCMS/MS detection based equilibrium dialysis method; format: ADME, cell-free, Canis lupus familiaris
[13] = target: Cytochrome P450 2D6 (Homo sapiens, UniProt P10635); test: Inhibition of CYP2D6 in human liver microsomes incubated for 5 mins in presence of NADPH and specific substrates by LC/MS/MS method; format: ADME
[14] = Cmax in Han Wistar rat at 10 mg/kg, po by LCMS/MS method; format: ADME, organism-based; design: dose 10 mg/kg, route oral; conditions: in vivo
[15] = Aqueous equilibrium solubility in pH 7.4 phosphate buffer incubated for 24 hrs by HPLC-UV and MS method; format: physicochemical
[16] = target: T1, Cytochrome P450 3A5; test: Induction of CYP3A5 activation in human hepatocytes at 10 uM incubated for 48 hrs using testosterone substrate relative to rifampicin; format: ADME, cell-based, Hepatocyte
In short: (§1)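 Human hepatocyte CYP3A induction, testosterone probe with 6-β-hydroxytestosterone as marker; activity expressed as % of the rifampicin response; hepatocytes from two donors tested.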

[17] = target: T4, Cytochrome P450 3A4 (Homo sapiens, UniProt P08684); test: Inhibition of CYP3A4 in human liver microsomes incubated for 5 mins in presence of NADPH and specific substrates by LC/MS/MS method; format: ADME
[18] = Intrinsic clearance in human hepatocytes assessed per 10^6 cells at 1 uM after 0.5 to 120 mins by LCMS/MS method; format: ADME, cell-based, Hepatocyte; conditions: read-out: CLH
[19] = target: Cytochrome P450 2C19 (Homo sapiens, UniProt P33261); test: Inhibition of CYP2C19 in human liver microsomes incubated for 5 mins in presence of NADPH and specific substrates by LC/MS/MS method; format: ADME
[20] = Intrinsic clearance in mouse hepatocytes assessed per 10^6 cells at 1 uM after 0.5 to 120 mins by LCMS/MS method; format: ADME, cell-based, Hepatocyte; conditions: read-out: CLH
[21] = target: Sphingosine 1-phosphate receptor 1 (Homo sapiens, UniProt P21453); test: Antagonist activity against human S1P1 receptor expressed in human U2OS cells co-expressing GFP assessed as inhibition of S1P-induced receptor translocation; format: cell-based
In short: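 Cellular S1P1 translocation (internalization) assay with antagonist; EC50 reported as mean of at least three separate determinations ± standard deviation.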

[22] = Lipophilicity, log D of the compound at pH 7.4; format: physicochemical; conditions: buffer
[23] = test system: Mus musculus; test: Inhibition of FGF-S1P-stimulated angiogenesis in 129s1/SvImJ mouse assessed as reduction in hemoglobin level at 10 mg/kg, po administered once-daily for 4 days by spectrophotometry based matrigel plug angiogenesis assay; format: functional, organism-based
In short: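 Matrigel (0.5 mL) with 2 µg/mL β-FGF and 1 µM S1P injected subcutaneously in the ventral region of female 129s1/SvImJ mice. Oral dosing at 10 mg/kg once daily on days 5-8 post-implant (5 per cohort); vehicle 0.5% HPMC, 0.1% Tween 80. Controls also include Matrigel without factors. Hemoglobin per gram of plug gel quantified.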

[24] = target: T4, Cytochrome P450 3A4; test: Induction of CYP3A4 activation in human hepatocytes at 10 uM incubated for 48 hrs using testosterone substrate relative to rifampicin; format: ADME, cell-based, Hepatocyte; in short: as §1

T4 sequence (P08684 whole entry): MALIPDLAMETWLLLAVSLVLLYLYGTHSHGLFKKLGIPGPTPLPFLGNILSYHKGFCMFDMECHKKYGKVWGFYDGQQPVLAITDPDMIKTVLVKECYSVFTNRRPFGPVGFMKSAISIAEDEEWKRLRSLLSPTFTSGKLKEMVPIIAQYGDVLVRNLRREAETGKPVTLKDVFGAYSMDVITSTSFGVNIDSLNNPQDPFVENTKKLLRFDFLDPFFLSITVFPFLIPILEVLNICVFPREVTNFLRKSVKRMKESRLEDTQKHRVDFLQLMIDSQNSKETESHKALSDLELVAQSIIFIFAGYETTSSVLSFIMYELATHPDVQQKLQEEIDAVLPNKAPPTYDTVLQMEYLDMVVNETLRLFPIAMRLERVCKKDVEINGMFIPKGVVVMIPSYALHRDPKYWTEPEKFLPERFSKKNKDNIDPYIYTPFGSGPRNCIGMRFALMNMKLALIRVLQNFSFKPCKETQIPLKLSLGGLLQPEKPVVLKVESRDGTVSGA
T1 sequence (P20815 whole entry): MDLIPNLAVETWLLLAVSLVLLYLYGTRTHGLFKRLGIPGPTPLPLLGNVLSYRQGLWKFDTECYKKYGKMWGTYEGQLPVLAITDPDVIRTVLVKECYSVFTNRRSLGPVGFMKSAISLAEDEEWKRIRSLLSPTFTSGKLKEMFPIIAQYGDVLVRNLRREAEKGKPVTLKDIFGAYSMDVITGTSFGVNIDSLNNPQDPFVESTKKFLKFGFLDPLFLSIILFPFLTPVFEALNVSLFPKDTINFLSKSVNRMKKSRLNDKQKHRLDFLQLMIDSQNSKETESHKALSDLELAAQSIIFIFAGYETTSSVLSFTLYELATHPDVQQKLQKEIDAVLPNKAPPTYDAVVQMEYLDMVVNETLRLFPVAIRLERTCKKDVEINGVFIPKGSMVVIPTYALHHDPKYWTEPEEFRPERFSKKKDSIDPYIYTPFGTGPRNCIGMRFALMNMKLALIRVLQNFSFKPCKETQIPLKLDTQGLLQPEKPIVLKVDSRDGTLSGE
Sequence of Cytochrome P450 2D6 (P10635 whole entry): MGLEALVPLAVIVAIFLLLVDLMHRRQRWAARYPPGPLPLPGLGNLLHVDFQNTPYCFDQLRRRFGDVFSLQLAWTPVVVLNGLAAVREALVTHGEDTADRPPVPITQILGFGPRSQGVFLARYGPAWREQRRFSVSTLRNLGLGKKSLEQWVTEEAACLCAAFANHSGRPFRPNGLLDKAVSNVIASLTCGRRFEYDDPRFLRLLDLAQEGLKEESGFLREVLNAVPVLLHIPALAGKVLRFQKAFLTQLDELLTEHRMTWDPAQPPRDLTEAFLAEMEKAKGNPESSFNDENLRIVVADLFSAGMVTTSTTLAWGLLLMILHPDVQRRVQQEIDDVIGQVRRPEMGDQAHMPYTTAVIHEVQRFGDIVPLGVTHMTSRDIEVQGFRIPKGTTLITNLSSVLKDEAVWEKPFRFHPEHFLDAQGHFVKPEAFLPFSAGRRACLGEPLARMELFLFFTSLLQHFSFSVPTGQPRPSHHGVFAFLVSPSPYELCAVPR
Sequence of Sphingosine 1-phosphate receptor 1 (P21453 whole entry): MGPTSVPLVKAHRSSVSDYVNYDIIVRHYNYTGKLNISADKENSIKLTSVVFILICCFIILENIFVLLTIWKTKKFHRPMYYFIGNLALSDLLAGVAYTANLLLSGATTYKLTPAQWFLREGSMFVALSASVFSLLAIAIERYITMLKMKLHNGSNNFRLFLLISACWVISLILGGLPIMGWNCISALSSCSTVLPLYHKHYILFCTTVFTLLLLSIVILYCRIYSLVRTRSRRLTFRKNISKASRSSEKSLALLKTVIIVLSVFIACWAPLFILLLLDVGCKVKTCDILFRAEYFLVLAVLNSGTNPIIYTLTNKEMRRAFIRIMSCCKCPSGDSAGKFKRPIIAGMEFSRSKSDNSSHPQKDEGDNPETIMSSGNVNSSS
Sequence of Cytochrome P450 2C19 (P33261 whole entry): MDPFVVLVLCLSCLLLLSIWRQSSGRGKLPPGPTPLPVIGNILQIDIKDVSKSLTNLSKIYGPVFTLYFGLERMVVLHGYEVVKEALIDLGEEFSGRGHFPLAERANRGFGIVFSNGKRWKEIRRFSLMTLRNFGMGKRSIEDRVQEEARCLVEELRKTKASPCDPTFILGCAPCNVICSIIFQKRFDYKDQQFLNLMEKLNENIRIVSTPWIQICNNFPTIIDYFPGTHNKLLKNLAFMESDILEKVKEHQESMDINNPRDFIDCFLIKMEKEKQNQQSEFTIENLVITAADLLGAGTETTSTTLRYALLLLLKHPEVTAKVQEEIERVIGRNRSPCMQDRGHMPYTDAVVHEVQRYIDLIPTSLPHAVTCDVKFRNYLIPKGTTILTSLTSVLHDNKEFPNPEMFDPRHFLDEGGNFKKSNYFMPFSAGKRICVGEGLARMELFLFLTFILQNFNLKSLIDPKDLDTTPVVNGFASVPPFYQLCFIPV
Sequence of Cytochrome P450 2C9 (P11712 whole entry): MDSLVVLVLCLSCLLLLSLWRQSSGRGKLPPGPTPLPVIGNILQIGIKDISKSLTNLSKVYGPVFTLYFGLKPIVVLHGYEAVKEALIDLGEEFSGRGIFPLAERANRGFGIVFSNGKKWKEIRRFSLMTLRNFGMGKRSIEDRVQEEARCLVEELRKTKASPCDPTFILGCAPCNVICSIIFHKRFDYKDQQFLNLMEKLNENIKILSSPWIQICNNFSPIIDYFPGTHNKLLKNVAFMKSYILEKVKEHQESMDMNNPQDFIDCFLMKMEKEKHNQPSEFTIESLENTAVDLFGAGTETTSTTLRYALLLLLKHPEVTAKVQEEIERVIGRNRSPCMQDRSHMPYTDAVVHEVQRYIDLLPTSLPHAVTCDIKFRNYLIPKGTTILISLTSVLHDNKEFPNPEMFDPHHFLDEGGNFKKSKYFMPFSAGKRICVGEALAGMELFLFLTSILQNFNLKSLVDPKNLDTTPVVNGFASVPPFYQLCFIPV

Row | SMILES | fraction unbound at 10 µM [1] | fraction unbound at 10 µM [2] | IC50 [3] [µM] | hepatocyte CLint at 1 µM [4] [µL/min/1e6 cells] | bioavailability [5] [%] | fraction unbound at 10 µM [6] | IC50 [8] [µM] | IC50 [9] [µM] | Activity [10] [%] | hepatocyte CLint at 1 µM [11] [µL/min/1e6 cells] | fraction unbound at 10 µM [12] | IC50 [13] [µM] | Cmax [14] [µM] | solubility thermodynamic at 24 h [15] [µM] | Activity [16] [%] | IC50 [17] [µM] | hepatocyte CLint at 1 µM [18] [µL/min/1e6 cells] | IC50 [19] [µM] | hepatocyte CLint at 1 µM [20] [µL/min/1e6 cells] | EC50 [21] [µM] | also measured
1 | CCn1c([C@@H](C)NS(=O)(=O)c2ccc(C#N)nc2)nc2cnc(C(F)(F)F)cc21 | 0.53 | 0.24 | > 20 | 2.4 | 87 | 0.32 | > 20 | > 20 | 15 | 2.1 | 0.36 | > 20 | 13.3 | 765 (≈ 325 µg/mL) | < 40 | > 20 | 1.2 | > 20 | 0.3 | 0.007 | growth inhibition (GI) [7]: inactive; logD [22]: 1.3; inhibition [23]: Active; Activity [24]: < 40%
2 | CCn1c([C@@H](C)NS(=O)(=O)c2ccc(C#N)nc2)nc2cnc(C3CC3)cc21 | 0.41 | 0.19 | > 20 | 1.7 | 93 | 0.18 | > 20 | > 20 | 20 | 3.9 | 0.5 | > 20 | 21.7 | > 1000 | < 40 | > 20 | 0.2 | > 20 | 2.5 | 0.004 | logD [22]: 1.6; inhibition [23]: Active; Activity [24]: < 40%
